# Source: ChEMBL document CHEMBL1123514 (J Med Chem, 1986)
# Columns and labels:
# Homo sapiens [1] = species: Homo sapiens; assay: The compound was evaluated for the optical density at concentrations 10E-7 M in MCF-7 cell culture in the presence of estradiol.; format: ADME
# Procedure, shortened: (§1)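 MCF-7 cells seeded at 10000 cells/mL in 96-well dishes and cultured 24 h. Compound (final 10⁻⁷, 10⁻⁶ or 10⁻⁵ M) was then added together with estradiol at 10⁻⁸ M final to test whether estradiol antagonizes growth inhibition. After 5 days, cells were ethanol-fixed (90%) and hematoxylin-stained, and optical density was read at 540 nm.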
# [2] = molecular target: Estrogen receptor (Homo sapiens) (UniProt P03372)
# Chain of Estrogen receptor (Homo sapiens) (P03372 whole entry, looked up): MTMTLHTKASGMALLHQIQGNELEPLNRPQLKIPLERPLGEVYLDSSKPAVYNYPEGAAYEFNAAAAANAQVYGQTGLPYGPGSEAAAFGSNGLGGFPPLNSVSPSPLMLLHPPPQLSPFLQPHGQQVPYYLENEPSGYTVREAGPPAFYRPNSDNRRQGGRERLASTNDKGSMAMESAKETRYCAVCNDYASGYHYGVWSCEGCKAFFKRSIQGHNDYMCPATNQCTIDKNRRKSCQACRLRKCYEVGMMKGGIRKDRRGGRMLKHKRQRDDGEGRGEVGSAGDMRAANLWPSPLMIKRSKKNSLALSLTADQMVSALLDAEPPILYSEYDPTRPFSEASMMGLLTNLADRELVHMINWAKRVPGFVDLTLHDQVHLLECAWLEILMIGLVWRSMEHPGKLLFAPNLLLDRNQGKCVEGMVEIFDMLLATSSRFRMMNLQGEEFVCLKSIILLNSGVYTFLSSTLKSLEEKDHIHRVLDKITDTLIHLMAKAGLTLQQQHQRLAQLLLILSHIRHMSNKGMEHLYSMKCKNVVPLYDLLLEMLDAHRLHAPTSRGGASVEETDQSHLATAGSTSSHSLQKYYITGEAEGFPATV
# Homo sapiens [3] = species: Homo sapiens; assay: The compound was evaluated for the optical density at concentration 10E-7 M in MCF-7 cell culture.; format: ADME
# Homo sapiens [4] = species: Homo sapiens; assay: The compound was evaluated for the optical density at concentration 10E-6 M in MCF-7 cell culture.; format: ADME
# Homo sapiens [5] = species: Homo sapiens; assay: The compound was evaluated for the optical density at concentrations 10E-5 M in MCF-7 cell culture in the presence of estradiol.; format: ADME; procedure, shortened: as §1
# [6] = molecular target: Estrogen receptor (Rattus norvegicus) (UniProt P06211+Q62986)
# Homo sapiens [7] = species: Homo sapiens; assay: The compound was evaluated for the optical density at concentration 10E-6 M in MCF-7 cell culture in the presence of estradiol.; format: ADME; procedure, shortened: as §1
# Homo sapiens [8] = species: Homo sapiens; assay: The compound was evaluated for the optical density at concentration 10E-5 M in MCF-7 cell culture.; format: ADME
SMILES,Optical density (Homo sapiens [1]),Affinity [2],Optical density (Homo sapiens [3]),Optical density (Homo sapiens [4]),Optical density (Homo sapiens [5]),Affinity [6],Optical density (Homo sapiens [7]),Optical density (Homo sapiens [8])
CN(C)CCOc1ccc(C2=C(c3ccccc3)CCCc3ccccc32)cc1,0.379,0.02,0.244,0.182,0.098,1,0.438,0.058
CN(C)CCOc1ccc(C2=C(c3ccccc3)CCc3ccccc32)cc1,0.45,0.02,0.39,0.288,0.079,0.5,0.385,0.049
